# In article PMC11315854 (Drugs in R&D, 2024):
# Like-named read-outs stand apart in the source and are kept apart here.
# What was measured:
# advanced solid tumors = format: in vivo, human
# How it was run: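 Phase 1 dose-escalation patients with advanced solid tumours or NHL, oral 2–200 mg (QD, 3-weeks-on/1-week-off, or QW). Lesions imaged by CT or MRI at baseline, after cycles 1 and 2, then every two cycles. Tumour size linked to predicted %pAkt inhibition via growth/shrinkage model with sigmoid Ks. Individual PK and dosing records used, with individual or typical IC50. All doses fitted simultaneously.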
# 786-O cell line = details: in vitro, cancer cell lines; cited from earlier work
# [1] = Unbound fraction in humans; format: in vitro ADME; details: human, plasma
# [2] = Patient population pharmacokinetic model; format: in vivo, human
# How it was run: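 Phase 1 3+3 dose-escalation patients. Single oral dose on day 1, 1-week washout, then QD, 3-weeks-on/1-week-off, or QW. Plasma sampled intensively in cycle 1 and pre-dose in later cycles. Assayed by LC–MS/MS (LLOQ 0.5 ng/mL). Two-compartment nonlinear mixed-effects model with first-order absorption, exponential IIV and proportional residual error, fitted in NONMEM.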
# pAkt [3] = format: in vivo, human; details: patients
# How it was run: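 Blood drawn pre-dose and 1, 3, 8 and 24 h post-dose on day 1 from phase 1 patients (n = 37). pAkt in platelet-rich plasma measured by MSD assay and expressed as % of baseline. Concentrations predicted from individual population-PK parameters. Indirect response model (inhibition of pAkt formation) fitted, with Imax and γ1 fixed at 1, proportional error and IIV on IC50.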
# [4] = Mouse pharmacokinetic model; format: in vivo, mice
# How it was run: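 Mean plasma concentration–time data from nude mice given single oral 1, 5 or 10 mg/kg (n = 27 per dose), taken from earlier work. Sampling pre-dose and at 0.083–24 h. Linear one-compartment model with first-order oral absorption fitted simultaneously across doses to estimate ka, CL/F and V/F, with RSE%.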
# pAkt [5] = details: patients, doses ≥ 16 mg; cited from earlier work
# pAkt (serine 473) = format: in vivo, mice
# [6] = system: 786-O human renal cell adenocarcinoma (RCC) xenografts; assay: Integrated PK–PD–efficacy model, tumor volume in 786-O xenograft mice; format: in vivo; details: 786-O xenografts
# How it was run: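 Female beige nude XID mice bearing subcutaneous 786-O tumour fragments. Grouped at 100–300 mm3 (mean 181 mm3). Dosed PO QD for 17 days in MCT (0.5% methylcellulose, 0.2% Tween 80), vehicle or 0.008–11 mg/kg, n = 6. Caliper volumes taken pre-dose and at 72–408 h. Inhibition predicted from mouse PK and PK–PD models. All groups fitted simultaneously to growth/shrinkage model with sigmoid Ks.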
# Unbound fraction in mice = format: in vitro ADME; details: mouse, plasma
# Gli mRNA = details: preclinical models of the hedgehog pathway; cited from earlier work
# [7] = nude mice, single PO 1, 5 and 10 mg/kg, one-compartment model
smiles,measurement,setting,value
Cc1c(CN2CCN(C(=O)[C@H](C)O)CC2)sc2c(N3CCOCC3)nc(-c3cnc(N)nc3)nc12 [apitolisib],Kmax (maximum value of tumor shrinkage rate constant Ks),advanced solid tumors; patients with advanced solid tumors,0.0142 1/week
same,Kg (net tumor growth rate constant),"advanced solid tumors; patients with advanced solid tumors, 2–200 mg",0.0097 1/week
same,KI50 (I where Ks is 50% of Kmax),"advanced solid tumors; patients, pAkt in surrogate plasma",58.0 %pAKT inhibition
same,constant pAkt inhibition necessary to achieve tumor stasis (Ks = Kg),"advanced solid tumors; patients, platelet-rich plasma pAkt",65%
same,responsiveness of 786-O cell line compared with other tumor types such as MCF-7,786-O cell line,less responsive
same,fraction unbound,[1],0.388
same,k el,"[2]; human, plasma, oral",2.78e-05 s⁻¹
same,CL/F,"[2]; human, plasma, po",5.07 mL/min/kg
same,body-weight-normalized apparent volume of the central compartment (V1/F),"[2]; patients, assuming reference body weight of 70 kg",3.01 L/kg
same,absorption lagged time estimate (RSE%),"[2]; patients, n = 146, oral dosing",0.465 (0.43%) h
same,"absorption rate constant (ka), population typical value (RSE%)","[2]; patients, n = 146, oral dosing",3.35 (16.8%) h^−1
same,"apparent intercompartmental clearance (CLd/F), population typical value (RSE%)","[2]; patients, n = 146, oral dosing",5.93 (8.53%) L/h
same,"apparent oral clearance (CL/F), population typical value (RSE%)","[2]; patients, n = 146, oral dosing, two-compartment model",21.3 (4.28%) L/h
same,kin (rate of biomarker production),pAkt [3]; platelet-rich plasma pAkt,"88,699 %/h"
same,effect on pAkt in plasma with increasing doses,"pAkt [3]; platelet-rich plasma, 2–70 mg",dose-dependent decrease
same,peak suppression of the platelet pAkt,"pAkt [3]; platelet-rich plasma, doses ≥ 12 mg",90%
same,Imax (maximum inhibition of %pAkt),pAkt [3]; fixed in model,1 (fix)
same,kout (first-order rate constant describing biomarker loss),"pAkt [3]; kout = kin/%pAkt(0), baseline 100%",886.99 h⁻¹
same,linearity of pharmacokinetics over the range of doses tested,"[4]; mice, PO 1, 5 and 10 mg/kg",linear
same,"absorption rate constant (ka), estimate (RSE%)",[4]; [7],1.1 (36.4%) h^−1
same,"apparent volume of distribution after oral dosing (V/F), estimate (RSE%)",[4]; [7],1.13 (17.3%) L/kg
same,k el,"[4]; nude, mouse, plasma, oral",8.33e-05 s⁻¹
same,"reduction in platelet-rich plasma PD markers, including pAkt",pAkt [5],≥ 90%
same,pAkt reduction in tumor,"pAkt (serine 473); 786-O tumor-bearing mice, single oral 0.3 mg/kg",very weak
same,duration of sustained pAkt suppression in tumor,"pAkt (serine 473); 786-O tumor-bearing mice, single oral 3 mg/kg",6 h
same,duration of sustained pAkt suppression in tumor,"pAkt (serine 473); 786-O tumor-bearing mice, single oral 10 mg/kg",12 h
same,effect on pAkt in tumors across doses,"pAkt (serine 473); 786-O tumor-bearing mice, single oral 0.3, 3 and 10 mg/kg",dose-dependent decrease
same,kin (rate of biomarker production),"pAkt (serine 473); 786-O xenograft mice, tumor tissue pAkt","88,698 %/h"
same,Imax (maximum inhibition of %pAkt),"pAkt (serine 473); 786-O xenograft mice, fixed in model",1 (fix)
same,kout (first-order rate constant describing biomarker loss),"pAkt (serine 473); 786-O xenograft mice, kout = kin/%pAkt(0), baseline 100%",886.98 h⁻¹
same,Kmax (maximum value of tumor shrinkage rate constant Ks),[6],0.0194 h⁻¹
same,Kg (net tumor growth rate constant),"[6]; QD PO 17 days, 0.008–11 mg/kg",0.0057 h⁻¹
same,KI50 (I where Ks is 50% of Kmax),[6]; pAkt in tumor tissue,67.2 %pAKT inhibition
same,constant pAkt inhibition necessary to achieve tumor stasis (Ks = Kg),[6]; tumor tissue pAkt,61%
same,fraction unbound,Unbound fraction in mice,0.294
CS(=O)(=O)c1ccc(C(=O)Nc2ccc(Cl)c(-c3ccccn3)c2)c(Cl)c1 [vismodegib],minimum Gli mRNA inhibition needed for tumor growth inhibition,Gli mRNA,~50%
